# Shown is part of a subset that was picked to be rich in hits.
# T cruzi growth-1: blocks T. cruzi growth in NIH3T3 culture. T. cruzi beta-gal in NIH3T3, GalScreen luminescence, 90 h. inhibition, % at 8.34 µM. 5.9% of 77,000 active;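 active = mean inhibition above about 93%, with at least 55% of replicates each passing it, limit read from the data, passing the limit was not always enough; inconclusive = only one of those two conditions holds; inactive = neither condition holds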
# GASC1 inh: blocks human GASC-1 (KDM4C) demethylase activity; Q9H3R0; inhibition, % at 12.5 µM; AID 720574; GST-KDM4C 2-372, H3K9me3 peptide, LANCE TR-FRET; 0.15% of 96,000 active;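 active = mean replicate inhibition above about 25%, with at least 55% of replicates also reaching it, limit read from the data, passing the limit was not always enough; inconclusive = only one of those two conditions met; inactive = neither condition met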
# Target sequence (Q9H3R0 2-372 limits assumed): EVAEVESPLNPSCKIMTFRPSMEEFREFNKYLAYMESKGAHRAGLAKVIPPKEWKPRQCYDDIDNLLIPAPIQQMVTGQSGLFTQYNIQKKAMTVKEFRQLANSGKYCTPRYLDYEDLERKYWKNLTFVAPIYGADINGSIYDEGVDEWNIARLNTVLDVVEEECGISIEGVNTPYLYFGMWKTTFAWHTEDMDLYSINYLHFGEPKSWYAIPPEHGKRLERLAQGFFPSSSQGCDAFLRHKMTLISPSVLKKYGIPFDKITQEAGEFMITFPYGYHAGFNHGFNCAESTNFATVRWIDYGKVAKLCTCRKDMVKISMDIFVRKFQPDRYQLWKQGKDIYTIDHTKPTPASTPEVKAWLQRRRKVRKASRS
#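 Material: GST-tagged GASC-1 (JMJD2C) catalytic fragment, aa 2-372 / Quantity: enzyme final amount 10 nM / Medium: HEPES buffer, pH 7.5, plus ascorbate / Doses: one test concentration per compound / Incubation: 30 min reaction, 60 min detection, RT / Measured by: LANCE TR-FRET / Read-out: inhibition from TR-FRET ratio decrease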
# IDH1 mut inh: inhibitors of human IDH1 R132H. IDH1 R132H reductase, diaphorase/resazurin fluorescence, 60 min. inhibition, % at 10 µM. 0.18% of 70,000 active. AID 624101; in the data active = inhibition above about 34%; inconclusive = no clear call, values can overlap the other calls; inactive = below about 11%;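 note: 0% = DMSO and 100% = no enzyme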
# T cruzi growth-2: blocks T. cruzi growth in NIH3T3 host cells. AID 651739. inhibition, % at 8.35 µM. shares compounds with T cruzi growth-1. T. cruzi beta-gal in NIH3T3, GalScreen luminescence, 90 h. 72% of 5,600 active;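 active = mean replicate inhibition above about 95% and at least 55% of replicates individually reaching it, limit read from the data; inconclusive = only one of the two criteria is met; inactive = neither criterion is met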
# T cruzi growth-3: inhibitors of T. cruzi proliferation | shares compounds with T cruzi growth-1 | 21% of 5,600 active | inhibition, % at 2.09 µM | AID 651740 | T. cruzi beta-gal in NIH3T3, GalScreen luminescence, 90 h;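 active = mean inhibition above about 95%, with at least 55% of replicates also reaching it, limit read from the data; inconclusive = meets just one of the two conditions; inactive = meets neither condition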;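 note: plate controls were neutral control median for no effect and positive control median for full effect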
# 3T3 cytotox: NIH/3T3 (mouse) viability loss | 14% of 5,600 active | AID 651742 | NIH/3T3 viability, CellTiter-Glo ATP luminescence, 90 h | shares compounds with T cruzi growth-1 | cytotoxicity (signal decrease), % at 8.35 µM;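 active = mean signal decrease across replicates above about 35% based on untreated-well scatter, with enough replicates individually passing, limit read from the data; inconclusive = no rule stated though some were filed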;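 note: 0% = median of neutral control wells and 100% = median of positive control wells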
# NIH3T3 tox 2: cytotoxicity in mouse NIH/3T3 fibroblasts | shares compounds with T cruzi growth-1 | AID 651744 | 56% of 5,600 active | NIH/3T3 viability, CellTiter-Glo ATP luminescence, 90 h | inhibition, % at 24.9 µM;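 active = mean loss of cell viability signal at or above a set limit, and enough replicates individually reaching it; inconclusive = meets only the mean limit or only the replicate share; inactive = meets neither condition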;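 note: 0% = median of neutral control wells and 100% = median of positive control wells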
# Starred values were filed as active, the others as inactive; ? = inconclusive; / = no result shown.
SMILES,T cruzi growth-1,GASC1 inh,IDH1 mut inh,T cruzi growth-2,T cruzi growth-3,3T3 cytotox,NIH3T3 tox 2
C/C=C(C)\C=N\NC(=O)CCCCCCC(=O)Nc1ccccc1O,/,/,0.3,/,/,/,/
O=C(Cc1ccncc1)NCC[C@@H]1CC[C@H](NC(=O)C2CCCC2)[C@@H](CO)O1,/,-0.1,0.4,/,/,/,/
COc1ccccc1C#Cc1ccc([C@H]2[C@@H](CO)N3CCCCN(S(C)(=O)=O)C[C@H]23)cc1,87.8,-1.1,/,/,/,/,/
C[C@H]1CN([C@@H](C)CO)C(=O)CCCn2cc(nn2)CO[C@H]1CN(C)C(=O)c1ccc2ccn(C)c2c1,-131.7,0.5,0.4,/,/,/,/
CC(=O)Nc1nonc1-c1nc2ccccc2n1Cc1cccc2ccccc12,/,/,-0.4,/,/,/,/
C[C@@H]1CCCCO[C@H](CN(C)S(=O)(=O)c2ccc(Cl)cc2)[C@@H](C)CN([C@@H](C)CO)C(=O)c2cc(N(C)C)ccc2O1,99.9*,0.1,0.5,111.4*,28.4,-16.9,-17.9
C[C@@H]1CCCCO[C@H](CN(C)C(=O)Nc2ccc(C(F)(F)F)cc2)[C@H](C)CN([C@H](C)CO)C(=O)c2cc(NS(C)(=O)=O)ccc2O1,14.6,-0.1,-0.1,/,/,/,/
CO[C@H](CN(C)S(=O)(=O)c1cccc(Cl)c1)[C@H](C)CN([C@H](C)CO)S(=O)(=O)c1cccc(Cl)c1,101.0*,-0.7,-0.6,113.3*,71.5,?,60.0*
C[C@@H]1CN([C@H](C)CO)C(=O)c2cccc(NC(=O)c3nc4ccccc4s3)c2O[C@@H]1CN(C)C(=O)Nc1ccc(C(F)(F)F)cc1,79.8,-1.4,/,/,/,/,/
C[C@@H]1CCCCO[C@@H](CN(C)S(=O)(=O)c2cccs2)[C@H](C)CN([C@H](C)CO)C(=O)c2cc(NC(=O)Nc3ccccc3)ccc2O1,112.1*,-1.5,/,107.7*,76.1,-22.3,0.6
C[C@H](CO)N1C[C@H](C)[C@@H](CN(C)Cc2ccc3c(c2)OCO3)OCCCC[C@H](C)Oc2ccc(NS(=O)(=O)c3ccc(F)cc3)cc2C1=O,69.1,-0.4,/,/,/,/,/
NC(=O)c1ccccc1NC(=O)COc1ccc2oc3c(c2c1)CCCC3,/,/,-0.2,/,/,/,/
C[C@H](CO)N1C[C@H](C)[C@H](CN(C)C(=O)c2ccc(N3CCN(C)CC3)cc2)OCc2cn(nn2)CCCC1=O,?,1.9,0.2,-57.2,-15.0,-15.7,-12.0
C[C@@H]1CCCCO[C@H](CN(C)C(=O)Nc2ccc(C(F)(F)F)cc2)[C@H](C)CN([C@@H](C)CO)C(=O)c2cc(NC(=O)Nc3ccc4c(c3)OCO4)ccc2O1,117.3*,-2.8,-1.6,107.3*,108.6*,-7.0,5.7
CN1CCCCN2[C@H](CO)[C@H](c3ccc(-c4cccnc4)cc3)[C@H]2C1,87.7,-0.1,/,/,/,/,/
COc1ccc(S(=O)(=O)N2CCCCN3[C@H](CO)[C@@H](c4ccc(-c5cccnc5)cc4)[C@H]3C2)cc1,113.1*,0.1,/,77.7,22.7,19.1,12.2
C[C@H](CO)N1C[C@H](C)[C@H](CN(C)Cc2ccc(C(F)(F)F)cc2)Oc2ccc(NC(=O)Nc3cccc4ccccc34)cc2C1=O,49.5,8.1,-2.2,/,/,/,/
CSc1cccc(NC(=O)CSc2nnc(-c3cccc(C)c3)n2-c2ccccc2)c1,/,/,0.2,/,/,/,/
CN(C)CC#Cc1cccc(-c2nc(C(=O)NCCCN3CCOCC3)cc3c2[C@H](CCO)N(S(=O)C(C)(C)C)C3)c1 (stereo not given in full),104.8*,/,/,84.9,62.9,-18.3,-5.3
N#CCCn1c(CC(N)=O)nc2ccccc21,/,/,-0.4,/,/,/,/
O/N=C/c1ccc(Cl)s1,/,/,0.3,/,/,/,/
C[C@H]1CCCCO[C@@H](CN(C)S(=O)(=O)c2ccc(Cl)cc2)[C@@H](C)CN([C@@H](C)CO)C(=O)c2cc(NC(=O)CCC(F)(F)F)ccc2O1,116.7*,0.4,/,109.6*,73.0,-20.2,15.9
Cc1ccc(S(=O)(=O)Nc2cccc3c2O[C@@H](CN(C)Cc2ccc(C(F)(F)F)cc2)[C@@H](C)CN([C@H](C)CO)C3=O)cc1,102.3*,-1.2,1.5,108.6*,68.3,29.5,87.0*
C[C@H](CO)N1C[C@H](C)[C@H](CN(C)C(=O)Nc2ccc(C(F)(F)F)cc2)OCCCC[C@H](C)Oc2ccc(NC(=O)c3ccccc3)cc2C1=O,?,-1.2,/,105.8*,108.6*,5.7,19.4
O=C(NCC1CC1)[C@@H]1[C@@H](CO)[C@@H]2Cn3c(ccc(-c4cncnc4)c3=O)[C@@H]2N1C(=O)NC1CCCC1,-28.9,2.3,/,/,/,/,/
SMILES,T cruzi growth-1,GASC1 inh,IDH1 mut inh,T cruzi growth-2,T cruzi growth-3,3T3 cytotox,NIH3T3 tox 2
Cc1ccc(C)c(NC(=O)c2ccc(OCC(=O)Nc3cc(C(F)(F)F)ccc3Cl)cc2)c1,/,/,0.5,/,/,/,/
O=S(=O)(c1ccccc1F)N1CCCCN2[C@H](CO)[C@H](c3ccc(-c4cccnc4)cc3)[C@H]2C1,?,0.4,/,91.1,12.1,7.7,?
COc1cc2c(c(OC)c1OC)CCc1cc(O)c(O)cc1-2,/,/,9.5,/,/,/,/
CN(C)CC#Cc1ccc([C@@H]2[C@H]3CN(C(=O)CN(C)C)CCCCN3[C@H]2CO)cc1,22.7,3.5,/,/,/,/,/
C[C@H](CO)N1C[C@H](C)[C@@H](CN(C)Cc2ccc(-c3ccccc3)cc2)Oc2ccc(NC(=O)Nc3ccc(F)cc3)cc2C1=O,11.0,1.0,0.4,/,/,/,/
COc1ccc(CN(C)C[C@@H]2OCCCC[C@@H](C)Oc3ccc(NS(=O)(=O)c4ccc(Cl)cc4)cc3C(=O)N([C@@H](C)CO)C[C@H]2C)cc1,87.5,-1.1,/,/,/,/,/
CCOC(=O)c1sc2ncn(CC(=O)Nc3ccccc3Cl)c(=O)c2c1C,/,/,0.3,/,/,/,/
Cc1ccc(S(=O)(=O)Nc2ccc3c(c2)C(=O)N([C@@H](C)CO)C[C@@H](C)[C@H](CN(C)S(=O)(=O)c2ccc(F)cc2)OCCCC[C@H](C)O3)cc1,121.3*,0.2,-1.0,109.9*,41.2,2.3,1.8
CC(C)CC#Cc1ccc2c(c1)O[C@H](CN(C)C(=O)C1CCCCC1)[C@H](C)CN([C@H](C)CO)S2(=O)=O,110.7*,-0.8,/,98.6*,106.4*,63.4*,104.3*
COc1ccc(NC(=O)N(C)C[C@@H]2OCCCC[C@H](C)Oc3ccc(NC(=O)Nc4ccc(F)cc4)cc3C(=O)N([C@@H](C)CO)C[C@@H]2C)cc1,101.4*,-2.8,/,107.3*,38.8,15.1,-0.2
Cc1ccc(S(=O)(=O)N(C)C[C@H]2Oc3c(cccc3N(C)C)C(=O)N([C@H](C)CO)C[C@@H]2C)cc1,?,-1.0,-5.3,98.7*,15.2,8.2,27.8*
